Assays:
[1] = biological target: Kappa-type opioid receptor (Cavia porcellus, UniProt P41144); test: Ability to displace [3H]bremazocine from opioid receptor kappa in guinea pig brain membranes; No inhibition; assay type: cell membranes
Outline: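 Kappa sites labeled with 2 nM [3H]bremazocine on guinea pig brain P2 membranes (500 µg protein) in 10 mM Tris-HCl pH 7.4, 0.5 mL, with 100 nM DAGO and 100 nM DSTLE to mask mu/delta; 90 min at 25 °C. Terminated by ice-cold buffer and glass-fiber filtration. Screened at 100, 1000 and 10,000 nM; duplicates.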

[2] = test system: Glutamate [NMDA] receptor; test: Ability to displace [3H]TCP from PCP receptor in guinea pig membranes; No inhibition; assay type: cell membranes, Cavia porcellus
Outline: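 Guinea pig brain crude P2 membranes (500 µg protein) incubated with 5 nM [3H]TCP in 5 mM Tris-HCl pH 7.4, 0.5 mL, 60 min at 4 °C; stopped by ice-cold buffer and filtration through polyethylenimine-soaked (0.3%) glass-fiber filters, washed twice. Nonspecific binding with 10 µM cyclazocine. Screened at 100, 1000 and 10,000 nM; duplicates.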

D(2) dopamine receptor = D(2) dopamine receptor (Rattus norvegicus, UniProt P61169); test: Ability to displace [3H]sulpiride from dopamine receptor D2 in rat brain; assay type: tissue-based
Chain of D(2) dopamine receptor (P61169 whole entry): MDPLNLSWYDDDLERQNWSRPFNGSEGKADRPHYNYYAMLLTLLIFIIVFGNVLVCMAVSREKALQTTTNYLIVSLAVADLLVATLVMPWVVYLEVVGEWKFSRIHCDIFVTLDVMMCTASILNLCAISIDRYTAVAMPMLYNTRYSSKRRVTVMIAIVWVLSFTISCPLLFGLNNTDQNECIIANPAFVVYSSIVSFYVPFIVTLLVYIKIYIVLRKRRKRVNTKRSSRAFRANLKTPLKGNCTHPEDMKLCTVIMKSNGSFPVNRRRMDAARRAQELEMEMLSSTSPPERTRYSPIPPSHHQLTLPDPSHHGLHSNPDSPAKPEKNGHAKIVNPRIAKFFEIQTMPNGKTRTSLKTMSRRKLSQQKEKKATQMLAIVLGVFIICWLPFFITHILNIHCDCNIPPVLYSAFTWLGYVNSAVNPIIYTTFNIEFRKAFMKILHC
Outline: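 Rat (male Sprague-Dawley) brain P2 membranes, 500 µg protein, with 5 nM [3H]-(-)-sulpiride in 50 mM Tris-HCl pH 7.7 + 120 mM NaCl, 60 min at 25 °C; haloperidol 1 µM for nonspecific binding; filtration, two washes.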

[3] = biological target: Glutamate [NMDA] receptor; test: Ability to displace [3H]TCP from PCP receptor in guinea pig membranes; assay type: cell membranes, Cavia porcellus
Outline: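 Guinea pig brain (minus cerebella) crude P2 membranes, 500 µg protein, incubated with 5 nM [3H]TCP in 5 mM Tris-HCl pH 7.4 for 60 min at 4 °C. Filtered on polyethylenimine-soaked glass-fiber filters; nonspecific binding defined with 10 µM cyclazocine. […] Duplicates, 2–3 experiments; IC50 converted to Ki by Cheng-Prusoff (Kd 25 nM).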

Chain of Kappa-type opioid receptor (P41144 whole entry): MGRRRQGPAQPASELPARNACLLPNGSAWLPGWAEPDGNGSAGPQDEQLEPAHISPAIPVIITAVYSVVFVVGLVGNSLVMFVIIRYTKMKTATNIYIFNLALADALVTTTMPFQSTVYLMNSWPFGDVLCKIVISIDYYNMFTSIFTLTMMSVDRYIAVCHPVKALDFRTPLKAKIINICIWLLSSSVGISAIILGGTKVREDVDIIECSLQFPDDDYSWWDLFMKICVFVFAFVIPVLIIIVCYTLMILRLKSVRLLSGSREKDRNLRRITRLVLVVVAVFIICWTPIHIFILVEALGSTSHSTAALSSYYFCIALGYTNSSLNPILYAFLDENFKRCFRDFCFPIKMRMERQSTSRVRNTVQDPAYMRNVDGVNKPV

CCN(CCc1ccc(Cl)c(Cl)c1)CCN1CCCC1
Ki [1]: Not Active | Ki [2]: Not Active | Ki (D(2) dopamine receptor): 1.66 µM

CN(CCc1cccc(Cl)c1)CCN1CCCC1
Ki [1]: Not Active | Ki [2]: Not Active | Ki (D(2) dopamine receptor): 6.5 µM

CN(CCc1ccc(Cl)c(Cl)c1)CCN1CCCCC1
Ki [1]: Not Active | Ki [2]: Not Active | Ki (D(2) dopamine receptor): 1.21 µM

CN(CCN1CCCC1)Cc1ccc(Cl)c(Cl)c1
Ki [1]: Not Active | Ki [2]: Not Active | Ki (D(2) dopamine receptor): 1.3 µM

CCN(CC)CCN(C)CCc1ccc(Cl)c(Cl)c1
Ki [1]: Not Active | Ki [2]: Not Active | Ki (D(2) dopamine receptor): 3.01 µM

CN(CCc1ccc(Cl)c(Cl)c1)CCN1CCCC1
Ki [1]: Not Active | Ki [2]: Not Active | Ki (D(2) dopamine receptor): 1.11 µM

C[C@@H](CN1CCCC1)N(C)CCc1ccc(Cl)c(Cl)c1
Ki [1]: Not Active | Ki [3]: 3.04 µM | Ki (D(2) dopamine receptor): 11.2 µM

CN(CCc1ccc(Cl)c(Cl)c1)CCN1CCCCCC1
Ki [1]: Not Active | Ki [3]: 6.94 µM | Ki (D(2) dopamine receptor): 6.75 µM
